Shown are actives, neighbours in structure and some others; about 2.6% of the full set was active somewhere.
SMARCA2 activ: SMARCA2 (BRM) function activators, primary screen, cell-based, luminescence, high throughput. actives 1% (n = 370,000). activation, % at 9.1 µM. MG213 cells, MMTV-luciferase reporter, dexamethasone, overnight; in the data active = activation above about 7.8%;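 note: 0% = vehicle wells and 100% = reference activator wells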
ARFGAP1 inh: inhibitors of rat ARFGAP1 GAP activity, primary screen, biochemical, fluorescence polarization, GDP tracer; Arfgap1-stimulated ARF1 GTP hydrolysis, GDP FP detection; actives 0.26% (n = 360,000); inhibition, % at 16.5 µM; AID 651572, 2012; ADP-ribosylation factor GTPase-activating protein 1 (Rattus norvegicus), Q62848;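 active = inhibition above a per-plate limit, mean inhibition of low control wells plus 3 SD, cut at about 25% in these data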;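 note: 0% = DMSO wells with enzyme and 100% = wells lacking Arfgap1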
Target sequence (Q62848 1-136 limits assumed): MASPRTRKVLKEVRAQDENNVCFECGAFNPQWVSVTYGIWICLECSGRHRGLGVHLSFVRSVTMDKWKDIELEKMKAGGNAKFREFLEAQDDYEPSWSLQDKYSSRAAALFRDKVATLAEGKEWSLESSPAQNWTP
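Assay system: Rat Arfgap1 GAP domain (His6, aa 1-136), purified enzyme | Buffer or medium: HEPES 25 mM pH 7.5, NaCl 150 mM, MgCl2, DTT | Schedule: GTP hydrolysis reaction 2 h at 25 °C | Signal: FP of antibody-bound GDP Alexa 633 tracer, ex 620/em 688 nm | Measure: Percent inhibition of Arfgap1-stimulated GTP hydrolysis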
ASAP1 GAP inh: inhibitors of human ASAP1 ArfGAP activity, primary screen, biochemical, fluorescence polarization; Arf-GAP with SH3 domain, ANK repeat and PH domain-containing protein 1 (Homo sapiens), …; ASAP1-stimulated ARF1 GTP hydrolysis, GDP FP detection; inhibition, % at 16.5 µM; actives 0.19% (n = 360,000); AID 624377, 2012; in the data active = inhibition above about 25%;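 note: 0% = vehicle with enzyme and substrate and 100% = no enzyme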
esBAF inh: Bmi1 luciferase reporter increase in mESCs, primary screen, esBAF inhibitor project, mouse ES cells, Bmi1 luciferase knock-in, single point | AID 602393, 2012 | 24 h; 100% = twice the neutral-well signal | reporter increase, % at 12.5 µM | actives 2% (n = 350,000); in the data active = activation above about 40%;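 note: 0% = median of the plate's neutral control wells and 100% = double that signal; a rise in the Bmi1 reporter signal indicates esBAF inhibition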
ARFGAP1 inh conf: ARFGAP1 inhibitor hit confirmation, biochemical, fluorescence polarization, triplicate | actives 30% (n = 890) | inhibition, % at 16.5 µM | shares compounds with ARFGAP1 inh | ARFGAP1-stimulated ARF1 GTP hydrolysis, GDP tracer FP;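 active = average inhibition over triplicates above the hit cutoff set in the earlier primary screen, cut at about 25% in these data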;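 note: 0% = Arfgap1 plus ARF1-GTP with DMSO and 100% = wells lacking Arfgap1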
Target sequence (Q62848 whole entry, looked up): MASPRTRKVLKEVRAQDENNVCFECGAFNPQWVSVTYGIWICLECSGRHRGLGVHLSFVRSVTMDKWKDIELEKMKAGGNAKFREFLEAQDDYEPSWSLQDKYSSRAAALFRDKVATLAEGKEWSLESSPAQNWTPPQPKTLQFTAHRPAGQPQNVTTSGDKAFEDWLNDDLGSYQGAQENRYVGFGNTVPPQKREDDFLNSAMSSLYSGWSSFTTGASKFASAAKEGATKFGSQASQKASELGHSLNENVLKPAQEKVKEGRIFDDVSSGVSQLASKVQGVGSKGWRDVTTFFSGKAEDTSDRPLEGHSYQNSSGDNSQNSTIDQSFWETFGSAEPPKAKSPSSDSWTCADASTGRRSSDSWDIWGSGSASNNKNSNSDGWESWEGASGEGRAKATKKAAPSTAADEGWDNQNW
SMARCA2 act conf: SMARCA2 (BRM) function activators, confirmation, cell-based, luminescence, triplicate | shares compounds with SMARCA2 activ | MG213 cells, MMTV-luciferase with dexamethasone, overnight; MG213 cells expressing E1A, Rb sequestered; DMSO wells 0%, reference activator 100% | activation, % at 9.1 µM | actives 30% (n = 3,500);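 active = activation above its plate's cutoff, the mean activation of tested wells plus 3 SD, cut at about 7.9% in these data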
VP16 Luc act: GAL4-VP16 luciferase reporter activation, counter-screen for SMARCA2 (BRM) activator project, cell-based, pG5luc, luminescence, high throughput; shares compounds with SMARCA2 activ; HEK293 GAL4-VP16 pG5luc reporter; scaled: DMSO wells 0%, SAHA wells 100%; activation, % at 9.1 µM; actives 41% (n = 3,500); AID 686939, 2013;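 active = activation above the solvent-only control well mean plus 3 SD, averaged across control plates, cut at about 5.2% in these data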
Active calls of the source: *; x = not tested or not shown.

SMILES	SMARCA2 activ	ARFGAP1 inh	ASAP1 GAP inh	esBAF inh	ARFGAP1 inh conf	others
CO[C@@H](CN(C)S(=O)(=O)c1cccc(Cl)c1)[C@H](C)CN([C@@H](C)CO)S(=O)(=O)c1cccc(Cl)c1	x	x	x	1.2	x
C[C@H](CO)N1C[C@H](C)[C@H](CN(C)C(=O)c2ccccc2F)Oc2ncc(-c3cccnc3)cc2C1=O	x	x	x	-3.7	x
O=C(Nc1nc2ccc(Br)cc2s1)c1ccco1	3.5	-0.6	-3.4	13.1	x
CCC(=O)C1CCCN(C(=O)CCc2nnc(C3(c4ccc(Cl)cc4)CCC3)o2)C1 (stereo not drawn)	8.8*	2.0	-2.2	50.2*	x	SMARCA2 act conf=4.2;VP16 Luc act=5.2*
COc1ccc(S(=O)(=O)Nc2ccc3c(c2)CC(=O)N([C@H](C)CO)C[C@@H](C)[C@@H](CN(C)CC2CCCCC2)O3)cc1	x	x	x	-4.8	x
COc1cccc(/C=N/N2CCN(c3ccc(Cl)cc3)CC2)c1OC	0.2	3.0	-2.0	3.2	x
CO[C@@H]1CN(C)C(=O)c2ccc(NS(C)(=O)=O)cc2OC[C@@H](C)N(Cc2cncnc2)C[C@H]1C	x	x	x	-5.5	x
C[C@H](CO)N1C[C@H](C)[C@H](CN(C)Cc2ccc(Oc3ccccc3)cc2)Oc2ccc(NS(C)(=O)=O)cc2C1=O	x	x	x	-3.2	x
C[C@H]1CCCCO[C@H](CN(C)S(=O)(=O)c2cccs2)[C@@H](C)CN([C@@H](C)CO)C(=O)c2cc(NS(=O)(=O)c3cccs3)ccc2O1	x	x	x	6.8	x
C=C(C)CC1(NC(C)c2ccccc2)CCCCC1 (stereo not drawn)	-4.2	30.6*	11.7	x	-0.8
COc1ccc(NC(=O)Nc2ccc(F)cc2)cn1	1.6	25.2*	-3.5	-31.5	3.4
O=C1Nc2ccccc2C1(c1ccccc1)c1ccccc1	11.2*	2.6	2.6	5.3	x	SMARCA2 act conf=3.3;VP16 Luc act=-2.0
O=c1cc(Nc2ccc3c(c2)OCCO3)[nH]c(=O)n1Cc1ccc(F)cc1	-1.0	26.9*	-4.5	-3.9	-1.8
Oc1ccc(NC(=S)N=Nc2c(O)[nH]c3ccc(Br)cc23)cc1	-0.3	29.0*	7.2	-6.3	24.2
O=S(=O)(N[C@@H]1CC[C@@H](CCn2cc(-c3ccccn3)nn2)O[C@H]1CO)c1cccc(F)c1	x	x	x	-2.5	x
O=C(Nc1ccc(-c2nc3ccccc3[nH]2)cc1)c1ccc2c(c1)OCO2	18.9*	25.8*	20.9	44.8*	31.7*	SMARCA2 act conf=13.4*;VP16 Luc act=4.1
C/C(=N\N1C(=O)c2ccccc2NC1c1ccco1)c1ccccc1O (stereo not drawn)	3.4	-3.1	10.9	x	x
CCNC(=O)[C@@H]1[C@@H](CO)[C@@H]2Cn3c(ccc(-c4cccc(F)c4)c3=O)[C@H]1N2C(=O)c1cnccn1	x	x	x	-2.5	x
O=[N+]([O-])c1cc(C(F)(F)F)cc([N+](=O)[O-])c1Sc1n[nH]c(C(F)(F)F)n1	-4.6	29.3*	12.8	x	-11.0
c1coc(-c2nnc(-c3ccc4c(c3)OCO4)o2)c1	10.0*	1.0	1.3	x	x	SMARCA2 act conf=8.4*;VP16 Luc act=10.6*
O=C(O)c1cc(NN=Nc2ccc(Br)cc2)cc([N+](=O)[O-])c1	-3.3	15.1	-5.7	x	x
O=C(C[C@@H]1CC[C@H]2[C@@H](COC[C@H](O)CN2Cc2ccccc2F)O1)N[C@H]1CCN(Cc2ccccc2)C1	x	x	x	-5.6	x
CN(C)c1ccc2c(c1)[C@@H]1C[C@@H](CC(=O)NCCN3CCCCC3)O[C@H](CO)[C@@H]1O2	x	x	x	-3.8	x
S=C(NCc1ccc(Cl)cc1)NCc1ccccn1	-2.6	4.0	7.8	-7.5	x
C[C@@H]1CN([C@@H](C)CO)C(=O)c2cc(NC(=O)Nc3ccccc3)ccc2O[C@H]1CN(C)C(=O)Nc1ccc2c(c1)OCO2	x	x	x	0.5	x
SMILES	SMARCA2 activ	ARFGAP1 inh	ASAP1 GAP inh	esBAF inh	ARFGAP1 inh conf	others
COc1ccc(OCC(=O)NC(=S)Nc2ccccc2F)cc1	9.8*	5.8	-4.0	x	x	SMARCA2 act conf=2.4;VP16 Luc act=0.7
CCN(CC)c1ccc(C(=C2C=CC(=[N+](CC)CC)C=C2)c2ccc(N(CC)CC)cc2)cc1	-9.2	35.8*	18.2	-86.7	23.8
C[C@H](CO)N1C[C@H](C)[C@@H](CN(C)Cc2ccccc2C(=O)O)Oc2cc(-c3ccc(C(=O)N(C)C)cc3)ccc2S1(=O)=O	x	x	x	0.0	x
C=CCc1ccc(OCCCCN2CC(C)CC(C)C2)c(OC)c1 (stereo not drawn)	-4.9	8.8	2.8	-1.4	x
O=C(CSc1nnc(Nc2ccccc2)s1)NC1CCCC1	-0.9	25.5*	16.2	5.3	-3.7
O=C(Cn1ncc(Cl)c(Cl)c1=O)NC1CCCCC1	-9.5	0.6	-12.0	15.9	x
Cc1nnc2ccc(-c3cccc(NC(=O)c4ccc(Br)o4)c3)nn12	-2.3	7.9	-3.4	0.1	x
C[C@H](CO)N1C[C@H](C)[C@@H](CN(C)S(=O)(=O)c2cn(C)cn2)OCc2cnnn2CCCC1=O	7.8	50.9*	-0.7	3.0	-1.4
O=C(CN1CCc2ccccc2C1)Nc1ccc(F)cc1	1.3	3.8	-9.2	1.7	x
Cc1ncsc1C(=O)N1N=C2/C(=C/c3ccccc3)CCCC2C1c1ccccc1 (stereo not drawn)	-2.8	29.6*	-6.0	-6.0	-2.4
Cc1nnc(-c2ccccc2)o1	-3.4	5.1	11.9	5.1	x
Cn1c(/C(C#N)=C/c2ccc(O)cc2)nc2ccccc21	6.0	24.9*	9.4	x	3.3
CCCc1cn(CC[C@H]2CC[C@@H](NC(=O)C3CCCCC3)[C@H](CO)O2)nn1	x	x	x	1.9	x
C/C(=N\N1C(=O)c2ccccc2NC1c1ccccc1)c1ccccc1O (stereo not drawn)	9.9*	27.0*	-6.8	-7.2	-1.5	SMARCA2 act conf=3.3;VP16 Luc act=5.7*
COc1ccc(C(=O)/C=C/c2ccc(O)cc2)c(O)c1C/C=C(\C)CCC=C(C)C	0.9	24.9*	17.6	-11.9	14.4
COc1ccc(-c2csc(NC(=O)CN3C(=O)NC4(CCCC4)C3=O)n2)cc1OC	-0.3	26.8*	-7.1	1.7	4.2
CCCOc1ccc(-c2cc(C(=O)NCC3CCCO3)c3ccccc3n2)cc1 (stereo not drawn)	-4.8	27.0*	-21.8	23.4*	6.9
